Experimental data of several laboratories.
Each line is one published result; the experiments were not run side by side.
Target: Tyrosine-protein kinase ABL2 (ABL2, Homo sapiens, UniProt P42684)

| Structure (SMILES) | assay | setting | endpoint | result |
| --- | --- | --- | --- | --- |
| CC(=O)N1CCC(c2ccc(C(=O)NC3=NCCN3)cc2C(F)(F)F)CC1 | cell-free assay, competition with immobilised ligand | 1 µM | remaining binding | 100% |
| CNC(=O)c1cc2c(Oc3ccc(NC(=O)C4(C(=O)Nc5ccc(F)cc5)CC4)cc3)ccnc2cc1OC | enzyme activity, inhibitor, radiometric | 1 µM | inhibition | 88% |
| CCN(CC)CCNC(=O)c1c(C)[nH]c(/C=C2\C(=O)Nc3ccc(F)cc32)c1C | binding, competition with immobilised ligand | 10 µM | inhibition | 77% |
| CC(C)(O)[C@H]1CC[C@H](Nc2ccc3ncc(-c4cccc(C(F)(F)F)c4)n3n2)CC1 | enzyme activity, inhibitor | 1 µM | remaining activity | 76.5% |
| COc1cc(-c2cn(C3CCc4ccccc4N(CC(F)(F)F)C3=O)nn2)ccc1-n1ccc(C)n1 (centres unmarked) | cell-free assay, competition with immobilised ligand | 1 µM | remaining binding | 100% |
| COc1cc2nccc(Oc3ccc(NC(=O)c4c5n(n(-c6ccc(F)cc6)c4=O)CCCC5)cc3)c2cc1OC | enzyme activity, inhibitor | 0.1 µM | inhibition | 36% |
| O=C(Nc1cnn(-c2csc(C(=O)NC3COC3)c2)c1)Nc1c(F)cccc1Cl | enzyme activity, inhibitor | 5 µM | remaining activity | 88.7% |
| CN(C(=O)c1ccccc1)c1cc(N(C)c2ccc3c(c2)CCc2ccc(C(=O)NCCN4CCOCC4)cc2C3=O)ccc1F | cell-free assay, competition with immobilised ligand | 1 µM | remaining binding | 100% |
| CNC(=O)c1cc(Oc2ccc(NC(=O)Nc3ccc(Cl)c(C(F)(F)F)c3)cc2)ccn1 | enzyme activity, inhibitor | 0.3 µM | inhibition | 11% |
| C=CC(=O)Nc1cc(Nc2nccc(Nc3cc(Cl)c(F)cc3C(C)(C)O)n2)c(OC)cc1N1CC[C@@H](N(C)C)C1 | enzyme activity, inhibitor | 1 µM | inhibition | 18% |
| Clc1ccc(Nc2nnc(Cc3ccncc3)c3ccccc23)cc1 | cell-free assay | 0.5 µM | remaining signal | 101% |
| Cc1nc(N2CC[C@@H](O)C2)ncc1-c1cc(C(F)(F)F)cc2[nH]ncc12 | binding, competition with immobilised ligand | 1 µM | remaining binding | 60% |
| Cc1ccc(Nc2nccc(N(C)c3ccc4c(C)n(C)nc4c3)n2)cc1S(N)(=O)=O | enzyme activity, inhibitor | 10 µM | inhibition | 84% |
| C[C@H](c1ccc(F)cc1)N(Cc1cccc(C(=O)O)c1)C(=O)c1cnc2ccccc2c1 | cell-free assay, competition with immobilised ligand | 1 µM | remaining binding | 82% |
| CC(C)(C)c1nc(-c2cccc(NS(=O)(=O)c3c(F)cccc3F)c2F)c(-c2ccnc(N)n2)s1 | enzyme activity, inhibitor, radiometric | 1 µM | remaining activity | 77% |
| CCCOc1ccc(OC)c(F)c1C(=O)c1ccc(C(=O)N[C@@H]2CNC[C@H]2NC(=O)c2ccc3[nH]ncc3c2)cc1 | enzyme activity, inhibitor | 10 µM | remaining activity | 89% |
| O=C(Nc1cnn(-c2csc(C(=O)NC3COC3)c2)c1)Nc1ccccc1Cl | enzyme activity, inhibitor | 5 µM | remaining activity | 92.7% |
| O=C1NC(=O)c2cc(Nc3ccc(F)cc3)c(Nc3ccc(F)cc3)cc21 | cell-free assay | 0.5 µM | remaining signal | 89.6% |
| Cc1cc(NC(=O)c2cccc(S(F)(F)(F)(F)F)c2)cc(-n2ccn3nc(-c4cccnc4)cc23)c1 | cell-free assay, competition with immobilised ligand | 1 µM | remaining binding | 100% |
| CNc1cccc2cc(C(=O)Nc3ccc(C(=O)O)cc3)c(=O)[nH]c12 | enzyme activity, inhibitor | 10 µM | inhibition | -3.6% |
| Cc1cc(NC(=O)c2cccc3cc(-c4cccc5[nH]nc(N)c45)ccc23)ccc1F | enzyme activity, inhibitor | 0.1 µM | activity vs control | 122% |
| Cn1cc(Cl)c2c(Oc3c(F)cc(Nc4cc(Cl)nc(N)n4)cc3F)ccnc21 | cell-free assay, competition with immobilised ligand | 0.1 µM | remaining binding | 99% |
| COc1cc2ncnc(Nc3ccc(Oc4ccccc4)cc3C)c2cc1OC | enzyme activity, inhibitor | 1 µM | inhibition | 16% |
